Published values pooled from the literature.
Lines come from different studies, so protocols differ.
Target: Serine/threonine-protein kinase PAK 2 (PAK2, Homo sapiens, UniProt Q13177)

| Compound | effect on | mode | technique | tested at | endpoint | result |
| --- | --- | --- | --- | --- | --- | --- |
| COc1cc(Nc2ncc(F)c(Nc3ccc4c(n3)NC(=O)C(C)(C)O4)n2)cc(OC)c1OC | binding |  | competition with immobilised ligand | 10 µM | inhibition | 64% |
| Nc1ncc(-c2nc(N3CCOCC3)nc(N3CCOCC3)n2)c(C(F)F)n1 | binding |  | competition with immobilised ligand | 10 µM | remaining binding | 58% |
| C#Cc1n[nH]c2c(-c3cn([C@@H](C)c4ccccc4)c(=O)[nH]c3=O)cc(F)cc12 | enzyme activity | inhibitor |  | 0.1 µM | inhibition | 1.7% |
| COc1ncccc1-c1cnn2ccc(N3CCN(C(=O)OC(C)C)CC3)nc12 | binding |  | competition with immobilised ligand | 1 µM | remaining binding | 100% |
| C#Cc1n[nH]c2c(-c3cn(C(C)c4ccccn4)c(=O)[nH]c3=O)cc(F)cc12 (stereo not drawn) | enzyme activity | inhibitor |  | 1 µM | inhibition | -6.9% |
| Cn1cc(-c2cc(F)cc(N3CCn4c(cc5c4CCCC5)C3=O)c2CO)cc(Nc2ccc(N3CCN(C4COC4)CC3)cn2)c1=O | enzyme activity | inhibitor |  | 0.1 µM | inhibition | 11% |
| O=c1[nH]c2ccccc2n1C1CCN(Cc2ccc(-c3[nH]c4cc5ncnc5cc4nc3-c3ccccc3)cc2)CC1 | cell-free assay |  |  | 0.5 µM | remaining signal | 99.2% |
| Cn1cncc1[C@](O)(COc1ccc(C#N)cc1-c1ccc(OC(F)(F)F)cc1)c1ccc(C#N)cc1 | cell-free assay |  | competition with immobilised ligand | 1 µM | remaining binding | 93% |
| Cn1cc(-c2cccc(N3CCc4c(sc5c4CC(C)(C)C5)C3=O)c2CO)cc(Nc2ccncn2)c1=O | enzyme activity | inhibitor |  | 1 µM | inhibition | 6% |
